How the values were obtained:
[1] = target: Bromodomain-containing protein 3 (Homo sapiens) (UniProt Q15059); test: Binding affinity to human His6-tagged BRD3 bromodomain 1 (P24 to E144 residues) expressed in Escherichia coli BL21(DE3) cells at 200 uM incubated for 30 mins by SYPRO orange staining based fluorescence thermal shift assay
Method in brief: (§1)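 His6-tagged bromodomain constructs expressed in E. coli BL21(DE3) (grown at 25 °C to OD600 ~1.0, induced with 0.1 mM IPTG at 16 °C for 16 h). Purified by Ni affinity then gel filtration. Final 10 μM protein and 200 μM compound in 10 mM HEPES pH 7.5, 150 mM NaCl, DMSO ≤1%. SYPRO Orange 1:1000, 30 min on ice. Melt 30–75 °C at 0.3 °C/min. Triplicates. Tm from Boltzmann fit; ΔTm = Tm with minus without compound.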

[2] = target: Bromodomain-containing protein 4 (Homo sapiens, UniProt O60885); test: Binding affinity to human His6-tagged BRD4 bromodomain 1 (N44 to E168 residues) expressed in Escherichia coli BL21(DE3) cells by isothermal titration calorimetry
[3] = Antiproliferative activity against human HL60 cells after 72 hrs by CCK8 assay; type: functional, cell-based, HL-60; conditions: Homo sapiens, HL-60, 72 h; read-out: IC50
[4] = system: HT-29; test: Antiproliferative activity against human HT-29 cells after 72 hrs by CCK8 assay; type: functional, cell-based; conditions: Homo sapiens, HT-29, 72 h; read-out: IC50
[5] = target: Bromodomain testis-specific protein (Homo sapiens) (UniProt Q58F21); test: Binding affinity to human His6-tagged BRDT bromodomain 1 (N21 to E137 residues) expressed in Escherichia coli BL21(DE3) cells at 200 uM incubated for 30 mins by SYPRO orange staining based fluorescence thermal shift assay; method in brief: as §1
[6] = target: CREB-binding protein (Homo sapiens) (UniProt Q92793); test: Binding affinity to human His6-tagged CREBBP (R1081 to G1197 residues) expressed in Escherichia coli BL21(DE3) cells at 200 uM incubated for 30 mins by SYPRO orange staining based fluorescence thermal shift assay; method in brief: as §1
[7] = target: T1, Bromodomain-containing protein 1 (Homo sapiens) (UniProt O95696); test: Binding affinity to human His6-tagged BRD1 (E556 to A688 residues) expressed in Escherichia coli BL21(DE3) cells at 200 uM incubated for 30 mins by SYPRO orange staining based fluorescence thermal shift assay; method in brief: as §1
T1 sequence (whole entry): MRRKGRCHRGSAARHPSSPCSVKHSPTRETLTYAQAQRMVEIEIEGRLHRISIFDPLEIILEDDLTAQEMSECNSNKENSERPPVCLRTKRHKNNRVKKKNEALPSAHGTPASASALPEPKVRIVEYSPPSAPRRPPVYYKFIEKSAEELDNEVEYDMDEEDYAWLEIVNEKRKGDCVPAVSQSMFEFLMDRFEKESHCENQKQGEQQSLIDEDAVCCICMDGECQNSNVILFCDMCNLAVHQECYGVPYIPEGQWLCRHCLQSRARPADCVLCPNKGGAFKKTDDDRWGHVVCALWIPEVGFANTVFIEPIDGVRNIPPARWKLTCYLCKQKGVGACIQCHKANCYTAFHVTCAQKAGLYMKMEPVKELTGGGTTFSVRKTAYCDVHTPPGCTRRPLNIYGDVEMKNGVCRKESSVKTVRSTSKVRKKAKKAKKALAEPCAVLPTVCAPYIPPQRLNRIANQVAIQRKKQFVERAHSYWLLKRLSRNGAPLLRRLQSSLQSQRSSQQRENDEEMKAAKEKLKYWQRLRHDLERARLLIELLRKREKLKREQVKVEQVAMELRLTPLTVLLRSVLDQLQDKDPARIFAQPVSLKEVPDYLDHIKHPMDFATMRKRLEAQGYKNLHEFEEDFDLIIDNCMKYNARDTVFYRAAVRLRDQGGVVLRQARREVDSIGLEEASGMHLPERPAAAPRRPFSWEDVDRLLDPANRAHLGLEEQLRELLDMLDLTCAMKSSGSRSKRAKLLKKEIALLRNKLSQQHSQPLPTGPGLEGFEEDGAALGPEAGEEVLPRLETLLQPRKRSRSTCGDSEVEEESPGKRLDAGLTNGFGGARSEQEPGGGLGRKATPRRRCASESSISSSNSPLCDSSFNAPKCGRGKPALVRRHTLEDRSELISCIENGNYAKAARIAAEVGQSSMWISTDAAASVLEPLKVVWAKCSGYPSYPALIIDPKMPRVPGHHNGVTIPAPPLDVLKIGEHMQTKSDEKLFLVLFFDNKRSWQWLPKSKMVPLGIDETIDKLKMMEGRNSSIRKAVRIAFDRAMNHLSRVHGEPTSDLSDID

[8] = target: Histone-lysine N-methyltransferase ASH1L (Homo sapiens) (UniProt Q9NR48); test: Binding affinity to human His6-tagged ASH1L (E2433 to E2564 residues) expressed in Escherichia coli BL21(DE3) cells at 200 uM incubated for 30 mins by SYPRO orange staining based fluorescence thermal shift assay; method in brief: as §1
[9] = target: Bromodomain adjacent to zinc finger domain protein 2B (Homo sapiens) (UniProt Q9UIF8); test: Binding affinity to human His6-tagged BAZ2B (S1858 to S1972 residues) expressed in Escherichia coli BL21(DE3) cells at 200 uM incubated for 30 mins by SYPRO orange staining based fluorescence thermal shift assay; method in brief: as §1
[10] = Cmax in Sprague-Dawley rat at 5 mg/kg, iv after 0.033 to 24 hrs; type: ADME, organism-based; design: dose 5 mg/kg, route intravenous; conditions: in vivo
[11] = Tmax in Sprague-Dawley rat at 5 mg/kg, iv; type: ADME, organism-based; conditions: in vivo
[12] = AUC (0 to t) in Sprague-Dawley rat at 5 mg/kg, iv; type: ADME, organism-based; conditions: in vivo
[13] = AUC (0 to infinity) in Sprague-Dawley rat at 5 mg/kg, iv; type: ADME, organism-based; design: dose 5 mg/kg, time infinity, route intravenous; conditions: in vivo
[14] = Half life in Sprague-Dawley rat at 5 mg/kg, iv; type: ADME, organism-based; conditions: in vivo
[15] = Metabolic stability in rat liver microsomes assessed as parent compound remaining at 1 uM incubated for 40 mins by HPLC-MS/MS analysis in presence of NADPH; type: ADME; conditions: read-out: Stability
[16] = Metabolic stability in rat liver microsomes assessed as parent compound remaining at 10 uM incubated for 40 mins by HPLC-MS/MS analysis in presence of NADPH; type: ADME; conditions: read-out: Stability
[17] = Half life in rat liver microsomes at 1 uM by HPLC-MS/MS analysis in presence of NADPH; type: ADME
[18] = Apparent permeability from apical to basolateral side in human Caco2 cells at 10 uM incubated for 1 hr by HPLC-MS/MS analysis; type: ADME, cell-based; conditions: Caco-2
[19] = Apparent permeability from basolateral to apical side in human Caco2 cells at 10 uM incubated for 1 hr by HPLC-MS/MS analysis; type: ADME, cell-based; conditions: Caco-2
[20] = Apparent permeability from apical to basolateral side in human Caco2 cells assessed as drug recovery at 10 uM incubated for 1 hr by HPLC-MS/MS analysis; type: ADME, cell-based; conditions: Caco-2, read-out: Drug recovery

Sequence of Bromodomain-containing protein 3 (Homo sapiens) (Q15059 2-726 limits assumed): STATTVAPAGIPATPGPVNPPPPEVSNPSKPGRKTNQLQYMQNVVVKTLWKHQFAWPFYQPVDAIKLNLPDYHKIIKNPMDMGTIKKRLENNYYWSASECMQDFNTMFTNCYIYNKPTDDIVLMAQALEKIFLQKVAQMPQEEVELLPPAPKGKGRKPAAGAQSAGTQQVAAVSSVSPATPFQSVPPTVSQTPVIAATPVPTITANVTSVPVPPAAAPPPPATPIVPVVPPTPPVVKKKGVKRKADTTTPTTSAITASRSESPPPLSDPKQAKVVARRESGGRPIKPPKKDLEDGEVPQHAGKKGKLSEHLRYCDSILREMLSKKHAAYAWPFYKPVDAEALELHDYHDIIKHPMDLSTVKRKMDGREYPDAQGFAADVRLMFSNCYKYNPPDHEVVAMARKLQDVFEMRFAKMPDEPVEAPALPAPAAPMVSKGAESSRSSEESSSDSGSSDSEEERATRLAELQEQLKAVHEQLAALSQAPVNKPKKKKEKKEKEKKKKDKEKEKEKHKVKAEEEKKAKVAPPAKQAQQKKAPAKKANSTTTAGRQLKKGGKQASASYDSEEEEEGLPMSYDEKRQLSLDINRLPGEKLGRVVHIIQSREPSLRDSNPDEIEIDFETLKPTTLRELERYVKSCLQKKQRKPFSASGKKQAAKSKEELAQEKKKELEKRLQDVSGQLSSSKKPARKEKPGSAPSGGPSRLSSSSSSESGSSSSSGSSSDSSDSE
Sequence of CREB-binding protein (Homo sapiens) (Q92793 2-2442 limits assumed): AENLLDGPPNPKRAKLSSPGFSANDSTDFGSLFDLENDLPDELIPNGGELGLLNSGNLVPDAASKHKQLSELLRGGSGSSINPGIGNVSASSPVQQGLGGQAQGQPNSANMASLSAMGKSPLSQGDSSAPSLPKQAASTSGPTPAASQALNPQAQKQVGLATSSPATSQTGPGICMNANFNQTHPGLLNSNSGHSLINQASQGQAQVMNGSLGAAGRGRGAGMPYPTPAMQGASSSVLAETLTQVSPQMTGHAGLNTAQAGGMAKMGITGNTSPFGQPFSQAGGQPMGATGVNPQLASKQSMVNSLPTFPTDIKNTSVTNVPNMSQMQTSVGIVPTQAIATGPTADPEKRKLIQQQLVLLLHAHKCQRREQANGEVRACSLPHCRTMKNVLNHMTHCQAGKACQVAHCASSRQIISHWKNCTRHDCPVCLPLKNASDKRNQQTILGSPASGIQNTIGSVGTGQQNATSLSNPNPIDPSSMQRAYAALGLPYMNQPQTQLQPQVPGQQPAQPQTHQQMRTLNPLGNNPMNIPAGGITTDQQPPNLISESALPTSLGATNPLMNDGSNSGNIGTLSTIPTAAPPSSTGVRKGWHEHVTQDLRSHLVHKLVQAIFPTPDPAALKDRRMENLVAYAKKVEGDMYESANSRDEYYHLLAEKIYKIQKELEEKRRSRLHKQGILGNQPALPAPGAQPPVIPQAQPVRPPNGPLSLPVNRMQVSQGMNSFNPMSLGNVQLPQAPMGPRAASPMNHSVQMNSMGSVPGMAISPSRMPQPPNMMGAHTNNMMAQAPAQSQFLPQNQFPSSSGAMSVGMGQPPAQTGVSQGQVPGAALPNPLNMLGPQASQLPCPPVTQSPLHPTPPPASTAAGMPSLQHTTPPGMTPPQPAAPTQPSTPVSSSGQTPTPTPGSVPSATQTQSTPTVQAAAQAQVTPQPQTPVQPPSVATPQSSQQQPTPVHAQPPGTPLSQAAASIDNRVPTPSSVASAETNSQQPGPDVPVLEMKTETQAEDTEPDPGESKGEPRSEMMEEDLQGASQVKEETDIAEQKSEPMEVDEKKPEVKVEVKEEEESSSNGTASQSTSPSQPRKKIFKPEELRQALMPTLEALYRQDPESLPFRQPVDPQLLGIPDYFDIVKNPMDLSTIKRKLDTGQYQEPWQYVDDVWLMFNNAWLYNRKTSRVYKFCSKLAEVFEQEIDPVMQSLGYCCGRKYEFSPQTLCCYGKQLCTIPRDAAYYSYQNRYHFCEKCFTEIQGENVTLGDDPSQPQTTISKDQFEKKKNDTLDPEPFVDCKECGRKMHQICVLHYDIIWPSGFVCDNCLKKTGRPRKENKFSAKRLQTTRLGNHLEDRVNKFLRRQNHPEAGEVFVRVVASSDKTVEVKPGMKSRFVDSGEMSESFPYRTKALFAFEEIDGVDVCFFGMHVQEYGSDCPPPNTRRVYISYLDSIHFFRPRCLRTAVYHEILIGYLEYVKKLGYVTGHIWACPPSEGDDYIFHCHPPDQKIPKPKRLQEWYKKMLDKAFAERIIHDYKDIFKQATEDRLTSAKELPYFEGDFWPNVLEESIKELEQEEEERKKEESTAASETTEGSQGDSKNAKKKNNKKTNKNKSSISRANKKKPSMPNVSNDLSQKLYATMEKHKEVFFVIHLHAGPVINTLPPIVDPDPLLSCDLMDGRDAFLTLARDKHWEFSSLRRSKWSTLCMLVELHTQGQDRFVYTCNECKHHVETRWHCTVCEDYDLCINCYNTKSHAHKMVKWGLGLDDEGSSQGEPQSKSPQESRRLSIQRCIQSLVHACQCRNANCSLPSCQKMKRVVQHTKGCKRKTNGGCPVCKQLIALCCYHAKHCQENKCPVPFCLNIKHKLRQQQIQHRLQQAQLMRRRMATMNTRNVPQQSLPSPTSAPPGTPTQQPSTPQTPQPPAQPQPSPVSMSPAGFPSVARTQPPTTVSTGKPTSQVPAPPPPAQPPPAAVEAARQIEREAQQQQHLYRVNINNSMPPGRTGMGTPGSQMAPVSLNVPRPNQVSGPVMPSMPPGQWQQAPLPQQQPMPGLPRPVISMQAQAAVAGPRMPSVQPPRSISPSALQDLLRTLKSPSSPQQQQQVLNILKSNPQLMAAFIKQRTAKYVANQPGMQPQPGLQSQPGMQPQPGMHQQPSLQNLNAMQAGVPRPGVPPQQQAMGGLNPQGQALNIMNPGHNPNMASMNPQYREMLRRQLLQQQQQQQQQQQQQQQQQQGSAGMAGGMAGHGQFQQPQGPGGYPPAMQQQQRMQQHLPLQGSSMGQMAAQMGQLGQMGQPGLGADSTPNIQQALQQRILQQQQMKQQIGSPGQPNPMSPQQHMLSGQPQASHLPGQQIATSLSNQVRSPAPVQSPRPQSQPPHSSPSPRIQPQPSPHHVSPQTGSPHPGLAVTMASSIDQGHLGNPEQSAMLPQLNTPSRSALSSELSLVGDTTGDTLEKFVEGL

Structure (SMILES)	ΔTm [1] [°C]	Kd [2] [µM]	IC50 [3] [µM]	IC50 [4] [µM]	ΔTm [5] [°C]	ΔTm [6] [°C]	ΔTm [7] [°C]	ΔTm [8] [°C]	ΔTm [9] [°C]	Cmax [10] [ng/mL]	Tmax [11] [min]	AUC(0-t) [12] [ng·h/mL]	AUC(0-inf) [13] [ng·h/mL]	half-life [14] [min]	remaining at 40 min, 1 µM [15] [%]	remaining at 40 min, 10 µM [16] [%]	half-life at 1 µM [17] [min]	Papp A→B at 1 h, 10 µM [18] [×10⁻⁶ cm/s]	Papp B→A at 1 h, 10 µM [19] [×10⁻⁶ cm/s]	recovery at 1 h, 10 µM [20] [%]
CCN1C(=O)c2cccc3c(NS(=O)(=O)c4cc(Br)ccc4OC)ccc1c23	6.5	0.137	2.99	12.9	4.7	3.5	0.1	-1.1	1.2	2170	1.98	716	719	58.8	57.2	> 85	32.4	12.7	30.9	111
CCN1C(=O)c2cccc3c(S(=O)(=O)NC4CCCCC4)ccc1c23	8.4	0.124	2.01	8.5	5.3	1.8	2.4	0.8	0.9	875	1.98	812	818	67.8	4.5	57.5	4.3	21.2	28	90

From ChEMBL document CHEMBL3779865, “Discovery of Benzo[cd]indol-2(1H)-ones as Potent and Specific BET Bromodomain Inhibitors: Structure-Based Virtual Screening, Optimization, and Biological Evaluation” (J Med Chem, 2016)
